Experimental findings from ChEMBL document CHEMBL1129565, “Selective inhibitors of monoamine oxidase. 3. Structure-activity relationship of tricyclics bearing imidazoline, oxadiazole, or tetrazole groups” (J Med Chem, 1996) are described below.

Series [1] deals with T1, Amine oxidase [flavin-containing] A (Rattus norvegicus, UniProt P21396).
T1 sequence (P21396 whole entry): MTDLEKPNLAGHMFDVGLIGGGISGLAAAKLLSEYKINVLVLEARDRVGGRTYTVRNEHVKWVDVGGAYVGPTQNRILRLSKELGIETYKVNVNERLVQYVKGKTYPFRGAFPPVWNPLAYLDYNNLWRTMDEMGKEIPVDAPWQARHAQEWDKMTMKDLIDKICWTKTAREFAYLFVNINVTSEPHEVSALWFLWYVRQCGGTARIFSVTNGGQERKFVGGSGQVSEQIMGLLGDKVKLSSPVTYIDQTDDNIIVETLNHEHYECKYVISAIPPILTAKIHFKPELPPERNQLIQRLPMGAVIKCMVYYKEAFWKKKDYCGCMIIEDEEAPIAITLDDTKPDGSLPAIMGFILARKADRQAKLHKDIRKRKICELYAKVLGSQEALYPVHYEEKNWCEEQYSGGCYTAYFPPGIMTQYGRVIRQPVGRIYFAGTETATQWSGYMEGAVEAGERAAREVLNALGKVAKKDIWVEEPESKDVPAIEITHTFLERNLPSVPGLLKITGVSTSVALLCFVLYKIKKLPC
Nature of the series: Inhibitory concentration against rat brain mitochondrial monoamine oxidase A. Summed up:
(§1)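 Rat brain mitochondrial MAO extract preincubated with inhibitor 15 min at 37 °C in 50 mM potassium phosphate pH 7.4. [3H]serotonin added at 0.2 μM final, then 20 min incubation. Pargyline 2 mM blanks. Stopped with HCl, products extracted into ethyl acetate/toluene and counted radiometrically. Triplicates; IC50 from mean % inhibition vs log concentration.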

For series [2], the target named is T2, Amine oxidase [flavin-containing] B (Rattus norvegicus, UniProt P19643).
T2 sequence (P19643 whole entry): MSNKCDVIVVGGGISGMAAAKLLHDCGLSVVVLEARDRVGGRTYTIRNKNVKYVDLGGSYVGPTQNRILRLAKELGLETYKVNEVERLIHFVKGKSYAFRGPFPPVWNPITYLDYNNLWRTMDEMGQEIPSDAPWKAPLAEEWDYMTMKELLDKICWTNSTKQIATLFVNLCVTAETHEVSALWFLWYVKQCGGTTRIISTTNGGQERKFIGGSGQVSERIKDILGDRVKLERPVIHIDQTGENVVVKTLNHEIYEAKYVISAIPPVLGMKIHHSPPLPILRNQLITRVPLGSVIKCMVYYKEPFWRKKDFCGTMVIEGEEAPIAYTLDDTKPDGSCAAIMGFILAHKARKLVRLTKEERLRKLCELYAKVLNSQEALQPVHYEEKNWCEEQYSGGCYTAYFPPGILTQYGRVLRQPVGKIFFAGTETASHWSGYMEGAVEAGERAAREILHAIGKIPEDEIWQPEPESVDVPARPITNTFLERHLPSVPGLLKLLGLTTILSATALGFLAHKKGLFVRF
In words: Inhibitory activity against rat brain mitochondrial Monoamine oxidase B at 0.003 uM. Summed up:
(§2)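 Rat brain mitochondrial MAO extract preincubated with inhibitor 15 min at 37 °C in 50 mM potassium phosphate pH 7.4. [14C]phenethylamine added at 10 μM final, then 20 min incubation. Pargyline 2 mM blanks. Stopped with HCl, products extracted into ethyl acetate/toluene and counted radiometrically. Triplicates; IC50 from mean % inhibition vs log concentration.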

For series [3], the target named is T1, Amine oxidase [flavin-containing] A. Nature of the series: Inhibition of the enzyme Monoamine oxidase A which was not completely reverserved after 24 hr of dialysis. Summed up: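 Reversibility: MAO extract preincubated with or without inhibitor 15 min at 37 °C, in duplicate, then dialysed 24 h at 4 °C with shaking against 0.1 M potassium phosphate pH 7.4, 5% sucrose, 1 mM dithiothreitol, buffer changed ca. 3 and 19 h. Undialysed portions held at 4 °C; both assayed together for MAO activity.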

The target is the same in series [4]. Nature of the series: Inhibition of the enzyme Monoamine oxidase A which was not completely reverserved after 24 hr of dialysis after po administration to rat (brain). The series is classed as organism-based. To be noted: in vivo.
Series [5] addresses T2, Amine oxidase [flavin-containing] B. In words: Inhibitory activity against rat brain mitochondrial Monoamine oxidase B at 1 uM. In a few lines: as §2
For series [6], the target named is T1, Amine oxidase [flavin-containing] A. In words: Inhibitory concentration against Monoamine oxidase A. In a few lines:
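Rat brain mitochondrial MAO extract was preincubated ± inhibitor 15 min at 37 °C in 50 mM potassium phosphate (pH 7.4), then given [3H]serotonin at 0.2 μM final for 20 min. Blanks contained 2 mM pargyline. Products went into ethyl acetate/toluene for scintillation counting. Triplicates per concentration; IC50 extrapolated from mean % inhibition vs log concentration plots.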

The target of series [7] is T2, Amine oxidase [flavin-containing] B. Nature of the series: Inhibitory activity against Monoamine oxidase B at 1 uM. In a few lines:
as §2

Series [8] shares this target. In words: Inhibitory activity against rat brain mitochondrial Monoamine oxidase B at 0.03 uM. In a few lines: as §2
For series [9] the target is unchanged. In words: Inhibitory activity against rat brain mitochondrial Monoamine oxidase B at < 1 uM. Summed up: as §2
Series [10] concerns the target T1, Amine oxidase [flavin-containing] A. In words: Inhibitory concentration against rat brain mitochondrial Monoamine oxidase A at <1 uM. Summed up:
as §1

Series [11] addresses T2, Amine oxidase [flavin-containing] B. In words: Inhibitory activity against rat brain mitochondrial Monoamine oxidase B. Summed up: as §2
Series [12] has the same target. In words: Inhibitory activity against rat brain mitochondrial Monoamine oxidase B at 50 uM. Summed up: as §2
Series [13] shares this target. Nature of the series: Inhibitory activity against rat brain mitochondrial Monoamine oxidase B at 0.2 uM. In a few lines: as §2
Series [14] addresses T1, Amine oxidase [flavin-containing] A. In words: Inhibition of the enzyme MAO A which was not completely reverserved after 24 hr of dialysis after po administration to rat (brain). Particulars: in vivo. It counts as organism-based.
Series [15] has the same target. In words: Inhibitory concentration against rat brain mitochondrial Monoamine oxidase A at 1 uM. Summed up: as §1
The target of series [16] is T2, Amine oxidase [flavin-containing] B. In words: Inhibitory activity against rat brain mitochondrial Monoamine oxidase B at 0.1 uM. In a few lines:
as §2

In series [17] the target is T1, Amine oxidase [flavin-containing] A. In words: Inhibitory concentration against rat brain mitochondrial Monoamine oxidase A at 0.1 uM. In a few lines: as §1
The target in series [18] is T2, Amine oxidase [flavin-containing] B. In words: Inhibitory activity against rat brain mitochondrial Monoamine oxidase B at 0.3 uM. Summed up:
as §2

pIC50: −log10 of the molar value.

The pIC50 is −log10 of the IC50, conventionally taken in molar units. Low readings indicate a high IC50, high ones a low IC50. A word on the inhibition: it is the drop in the measured response relative to a control, in per cent. In the case of `CCCOc1ccc2c(c1)C(=O)c1ccc(-c3nnn(C)n3)cc1S2(=O)=O`, the pIC50 in series [1] was 8.70. Also, the inhibition at 0.003 µM in series [2] was -13%. Moreover, the Reversible in [3] was 0%.
In the case of `NCCNc1ccc2c(c1)C(=O)c1ccc(C3=NCCN3)cc1S2(=O)=O`, the negative-log IC50 (pIC50) in [1] was 6.52. The Reversible in [4] turned out to be 20%. Also, in [5], the inhibition at 1 µM is 11%.
Take `c1ccc2c(c1)Sc1ccc(C3=NCCN3)cc1S2`: the pIC50 in [6] is 6.52. The inhibition at 1 µM in [7] was 31%.
Regarding `CN(C)c1ccc2c(c1)C(=O)c1ccc(C3=NCCN3)cc1S2(=O)=O`, the negative logarithm of the IC50 (pIC50) in [1] was 7.70. Also, the inhibition at 0.03 µM in series [8] was 8%. Moreover, in series [3], the Reversible was determined as 21%.
The Inhibition is the relative decrease from the control value, in per cent. For the molecule `CC(=O)N1CCN=C1c1ccc2c(c1)S(=O)(=O)c1ccc(F)cc1C2=O`, the Inhibition in series [9] is -11%; in series [10] it was 4%.
Take `CCCOc1ccc2sc3cc(-c4nnc(C)o4)ccc3c(=O)c2c1`: the figures for the negative logarithm of the IC50 (pIC50) in [1] and in series [11] were 7.22 and 6.00, respectively. In series [3], the Reversible worked out at 10%.
For the molecule `Cn1nnc(-c2ccc3c(c2)S(=O)(=O)c2ccccc2O3)n1`, the inhibition at 50 µM in series [12] came to 10%. This molecule also had a negative logarithm of the IC50 (pIC50) in series [1] of 8.70.
Take `O=C1c2cc(N3CCSCC3)ccc2S(=O)(=O)c2cc(C3=NCCN3)ccc21`: the pIC50 in series [1] was 7.70. Moreover, in series [13], the inhibition at 0.2 µM turned out to be 10%.
For `c1ccc2c(c1)Oc1ccc(C3=NCCN3)cc1S2`, the results for the negative-log IC50 (pIC50) in series [1] and in series [11] were 7.00 and 5.00, respectively. In series [3], this molecule gave a Reversible of 46%.
In series [1], `CCNc1ccc2c(c1)C(=O)c1ccc(C3=NCCN3)cc1S2(=O)=O` gave a pIC50 of 8.00. Also, the Reversible in series [4] came out at 0%. Further, the inhibition at 1 µM in [5] was determined as 0%.
As for `O=C1c2cc(Cl)ccc2S(=O)(=O)c2cc(C3=NCCN3)ccc21`, in series [1], the negative logarithm of the IC50 (pIC50) was 7.15. The same molecule had a Reversible in [14] of 60%. Further, the inhibition at 0.2 µM in series [13] was 3%.
As to `Cc1ccc2c(c1)S(=O)(=O)c1cc(C3=NCCN3)ccc1C2=O`, the results for the inhibition at 1 µM in [15] and in series [5] were 53% and 5%, respectively.
For `O=c1c2ccc(-c3nnn(CCO)n3)cc2oc2ccc(OCCO)cc12`, the values for the Inhibition in series [9] and in series [10] were 18% and 29%, respectively.
For `Cn1nnnc1-c1ccc2c(c1)S(=O)(=O)c1ccccc1C2=O`, the figures for the inhibition at 0.1 µM in series [16] and in [17] were 1% and 53%, respectively.
In the case of `Cn1nnc(-c2ccc3c(=O)c4cc(OCCO)ccc4oc3c2)n1`, the inhibition at 1 µM in series [15] worked out at 64%. Besides, the Inhibition in series [9] is reported as 21%.
For the molecule `CCCc1ccc2c(c1)C(=O)c1ccc(C3=NCCN3)cc1S2(=O)=O`, in series [1], the negative logarithm of the IC50 (pIC50) was 7.40. In addition, in [18], the inhibition at 0.3 µM was 0%. This molecule registered a Reversible in series [3] of 2%.
In the case of `COc1ccc2c(c1)C(=O)c1ccc(-c3nnn(C)n3)cc1S2(=O)=O`, the figures for the negative logarithm of the IC50 (pIC50) in series [1] and in series [11] were 8.70 and 7.22, respectively. In addition, the Reversible in series [3] stood at 29%.
For `O=S1(=O)c2ccccc2-c2cc(-c3nn[nH]n3)ccc21`, the inhibition at 1 µM in series [15] was found to be 9%; in series [5], 0%.
